Measurements as given in ChEMBL document CHEMBL1123510, “Investigation of the structural requirements for the kappa-selective opioid receptor antagonist, 6 beta,6 beta'-[ethylenebis(oxyethyleneimino)]bis[17-(cyclopropylmethyl)- 4,5 alpha-epoxymorphinan-3,14-diol] (TENA)” (J Med Chem, 1986).

Legend:
Type in all cases: functional
Cavia porcellus [1] = organism: Cavia porcellus; assay: Inhibitory concentration of compound was measured in muscle of the guinea pig ileum; details: Muscle tissue
How it was run: (§1)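 Electrically stimulated longitudinal muscle of guinea pig ileum; agonist IC50 for inhibition of the twitch, with potency expressed relative to a control morphine IC50 run in the same preparation.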

Cavia porcellus [2] = organism: Cavia porcellus; assay: Inhibitory concentration of morphine was measured in muscle of the guinea pig ileum; details: Muscle tissue; how it was run: as §1
Cavia porcellus [3] = organism: Cavia porcellus; assay: The agonist potency of compound was determined relative to control morphine IC50; how it was run: as §1
[4] = Ratio of IC50 of ethylketazocine (EK) in the presence of compound to IC50 of ethylketazocine in the absence of compound
How it was run: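 Guinea pig ileum longitudinal muscle, electrically stimulated; the kappa agonist ethylketazocine (EK) was run with and without the test antagonist, given at 20 nM or 2 nM depending on the compound. The IC50 ratio is EK IC50 with antagonist over EK IC50 alone.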

Structure (SMILES) | IC50 (Cavia porcellus [1]) [nM] | IC50 (Cavia porcellus [2]) [nM] | Relative potency (Cavia porcellus [3]) | IC50 ratio [4]
N=C(N)NCCOCCOCCN[C@@H]1CC[C@@]2(O)C3Cc4ccc(O)c5c4C2(CCN3CC2CC2)[C@H]1O5.O=S(=O)(O)O (some centres not stated) | 11.4 | 104 | 9.1 | 1
NCCOCCOCCN[C@@H]1CC[C@@]2(O)C3Cc4ccc(O)c5c4C2(CCN3CC2CC2)[C@H]1O5 (some centres not stated) | 21.1 | 123 | 5.8 | 1.1
Oc1ccc2c3c1O[C@H]1[C@H](NCCOCCOCCNCc4ccccc4)CC[C@@]4(O)C(C2)N(CC2CC2)CCC314 (some centres not stated) | 206 | 107 | 5.2 | 3.1
